In ChEMBL document CHEMBL4270536, “Preparation, characterisation and biological evaluation of new N-phenyl amidobenzenesulfonates and N-phenyl ureidobenzenesulfonates inducing DNA double-strand breaks. Part 3. Modulation of ring A” (Eur J Med Chem, 2018):

System: HT-1080
Assay: Antiproliferative activity against human HT1080 cells after 48 hrs by SRB assay
Format: functional, cell-based
Conditions: HT-1080, 48 h
Outline: (§1)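 Cells grown in DMEM with 5% FBS at 37 C; seeded per well at 2.5 x 10^3 (HT-1080), 4.0 x 10^3 (HT-29), 3.0 x 10^3 (M21) or 2.5 x 10^3 (MCF7). Drugs from 40 mM DMSO stock, serial dilutions, final 100 µM to 78 nM, DMSO <0.5%.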

Compound	IC50
CC(C)c1ccccc1OS(=O)(=O)c1ccc(NC(=O)CCl)cc1	1 µM
CC(C)c1ccccc1OS(=O)(=O)c1cccc(NC(=O)CCl)c1	0.78 µM
CCC(=O)Nc1cccc(S(=O)(=O)Oc2ccccc2C(C)C)c1	12 µM
CC(C)c1ccccc1OS(=O)(=O)c1ccc(NC(=O)NC2CCCC2)cc1	3.9 µM
O=C(CCl)Nc1ccc(S(=O)(=O)Oc2ccccc2I)cc1	0.6 µM
CC(C)c1ccccc1OS(=O)(=O)c1cccc(NC(=O)C(C)(C)C)c1	11 µM
CC(C)C(=O)Nc1cccc(S(=O)(=O)Oc2ccccc2C(C)C)c1	16 µM
CCCCCC(=O)Nc1ccc(S(=O)(=O)Oc2ccccc2I)cc1	9.6 µM
CC(C)C(=O)Nc1ccc(S(=O)(=O)Oc2ccccc2I)cc1	3.3 µM
CC(=O)Nc1ccc(S(=O)(=O)Oc2ccccc2C(C)C)cc1	12 µM

System: HT-29
Assay: Antiproliferative activity against human HT-29 cells after 48 hrs by SRB assay
Format: functional, cell-based
Conditions: HT-29, 48 h
Outline: as §1

Compound	IC50
CC(C)c1ccccc1OS(=O)(=O)c1ccc(NC(=O)CCl)cc1	5.6 µM
CC(C)c1ccccc1OS(=O)(=O)c1cccc(NC(=O)CCl)c1	4.5 µM
CCC(=O)Nc1cccc(S(=O)(=O)Oc2ccccc2C(C)C)c1	22 µM
CC(C)c1ccccc1OS(=O)(=O)c1ccc(NC(=O)NC2CCCC2)cc1	7.4 µM
O=C(CCl)Nc1ccc(S(=O)(=O)Oc2ccccc2I)cc1	4.1 µM
CC(C)c1ccccc1OS(=O)(=O)c1cccc(NC(=O)C(C)(C)C)c1	19 µM
CC(C)C(=O)Nc1cccc(S(=O)(=O)Oc2ccccc2C(C)C)c1	16 µM
CCCCCC(=O)Nc1ccc(S(=O)(=O)Oc2ccccc2I)cc1	13 µM
CC(C)C(=O)Nc1ccc(S(=O)(=O)Oc2ccccc2I)cc1	13 µM
CC(=O)Nc1ccc(S(=O)(=O)Oc2ccccc2C(C)C)cc1	23 µM

System: M21
Assay: Antiproliferative activity against human M21 cells after 48 hrs by SRB assay
Format: functional, cell-based
Conditions: M21, 48 h
Outline: as §1

Compound	IC50
CC(C)c1ccccc1OS(=O)(=O)c1ccc(NC(=O)CCl)cc1	3.9 µM
CC(C)c1ccccc1OS(=O)(=O)c1cccc(NC(=O)CCl)c1	3.9 µM
CCC(=O)Nc1cccc(S(=O)(=O)Oc2ccccc2C(C)C)c1	25 µM
CC(C)c1ccccc1OS(=O)(=O)c1ccc(NC(=O)NC2CCCC2)cc1	6.1 µM
O=C(CCl)Nc1ccc(S(=O)(=O)Oc2ccccc2I)cc1	3.9 µM
CC(C)c1ccccc1OS(=O)(=O)c1cccc(NC(=O)C(C)(C)C)c1	13 µM
CC(C)C(=O)Nc1cccc(S(=O)(=O)Oc2ccccc2C(C)C)c1	17 µM
CCCCCC(=O)Nc1ccc(S(=O)(=O)Oc2ccccc2I)cc1	11 µM
CC(C)C(=O)Nc1ccc(S(=O)(=O)Oc2ccccc2I)cc1	13 µM
CC(=O)Nc1ccc(S(=O)(=O)Oc2ccccc2C(C)C)cc1	21 µM

System: MCF7
Assay: Antiproliferative activity against human MCF7 cells after 48 hrs by SRB assay
Format: functional, cell-based
Conditions: MCF7, 48 h
Outline: as §1

Compound	IC50
CC(C)c1ccccc1OS(=O)(=O)c1ccc(NC(=O)CCl)cc1	2.9 µM
CC(C)c1ccccc1OS(=O)(=O)c1cccc(NC(=O)CCl)c1	2.2 µM
CCC(=O)Nc1cccc(S(=O)(=O)Oc2ccccc2C(C)C)c1	14 µM
CC(C)c1ccccc1OS(=O)(=O)c1ccc(NC(=O)NC2CCCC2)cc1	6.2 µM
O=C(CCl)Nc1ccc(S(=O)(=O)Oc2ccccc2I)cc1	2.5 µM
CC(C)c1ccccc1OS(=O)(=O)c1cccc(NC(=O)C(C)(C)C)c1	14 µM
CC(C)C(=O)Nc1cccc(S(=O)(=O)Oc2ccccc2C(C)C)c1	13 µM
CCCCCC(=O)Nc1ccc(S(=O)(=O)Oc2ccccc2I)cc1	10 µM
CC(C)C(=O)Nc1ccc(S(=O)(=O)Oc2ccccc2I)cc1	8.1 µM
CC(=O)Nc1ccc(S(=O)(=O)Oc2ccccc2C(C)C)cc1	16 µM

System: M21
Assay: Cell cycle arrest in human M21 cells assessed as accumulation at sub-G1 phase at 2 times IC50 after 24 hrs by DAPI staining based flow cytometry relative to control
Format: functional
Conditions: not given
Outline: (§2)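 Flow cytometry in M21 cells seeded in six-well plates, allowed 24 h, then exposed 24 h to drug (2- or 5-fold IC50); DMSO 0.5% control. Trypsinized, PBS-washed, fixed in ice-cold EtOH, stained with 2 mg/mL DAPI in PBS; sub-G1, G0/G1, S and G2/M fractions measured on LSR II cytometer.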

Compound	Activity
CC(C)c1ccccc1OS(=O)(=O)c1ccc(NC(=O)CCl)cc1	0.1%
CC(C)c1ccccc1OS(=O)(=O)c1cccc(NC(=O)CCl)c1	0%
O=C(CCl)Nc1ccc(S(=O)(=O)Oc2ccccc2I)cc1	0.3%
CC(C)c1ccccc1OS(=O)(=O)c1cccc(NC(=O)C(C)(C)C)c1	0.7%
CC(C)C(=O)Nc1cccc(S(=O)(=O)Oc2ccccc2C(C)C)c1	0.1%
CCCCCC(=O)Nc1ccc(S(=O)(=O)Oc2ccccc2I)cc1	0.2%
CC(C)C(=O)Nc1ccc(S(=O)(=O)Oc2ccccc2I)cc1	0.2%

System: M21
Assay: Cell cycle arrest in human M21 cells assessed as accumulation at G0/G1 phase at 2 times IC50 after 24 hrs by DAPI staining based flow cytometry relative to control
Format: functional
Conditions: not given
Outline: as §2

Compound	Activity
CC(C)c1ccccc1OS(=O)(=O)c1ccc(NC(=O)CCl)cc1	60.9%
CC(C)c1ccccc1OS(=O)(=O)c1cccc(NC(=O)CCl)c1	64.1%
O=C(CCl)Nc1ccc(S(=O)(=O)Oc2ccccc2I)cc1	71.1%
CC(C)c1ccccc1OS(=O)(=O)c1cccc(NC(=O)C(C)(C)C)c1	61.1%
CC(C)C(=O)Nc1cccc(S(=O)(=O)Oc2ccccc2C(C)C)c1	54.5%
CCCCCC(=O)Nc1ccc(S(=O)(=O)Oc2ccccc2I)cc1	42.6%
CC(C)C(=O)Nc1ccc(S(=O)(=O)Oc2ccccc2I)cc1	62%

System: M21
Assay: Cell cycle arrest in human M21 cells assessed as accumulation at S phase at 2 times IC50 after 24 hrs by DAPI staining based flow cytometry relative to control
Format: functional
Conditions: not given
Outline: as §2

Compound	Activity
CC(C)c1ccccc1OS(=O)(=O)c1ccc(NC(=O)CCl)cc1	18%
CC(C)c1ccccc1OS(=O)(=O)c1cccc(NC(=O)CCl)c1	17.1%
O=C(CCl)Nc1ccc(S(=O)(=O)Oc2ccccc2I)cc1	16.5%
CC(C)c1ccccc1OS(=O)(=O)c1cccc(NC(=O)C(C)(C)C)c1	20%
CC(C)C(=O)Nc1cccc(S(=O)(=O)Oc2ccccc2C(C)C)c1	12.9%
CCCCCC(=O)Nc1ccc(S(=O)(=O)Oc2ccccc2I)cc1	12.9%
CC(C)C(=O)Nc1ccc(S(=O)(=O)Oc2ccccc2I)cc1	23.6%

System: M21
Assay: Cell cycle arrest in human M21 cells assessed as accumulation at G2/M phase at 2 times IC50 after 24 hrs by DAPI staining based flow cytometry relative to control
Format: functional
Conditions: not given
Outline: as §2

Compound	Activity
CC(C)c1ccccc1OS(=O)(=O)c1ccc(NC(=O)CCl)cc1	21%
CC(C)c1ccccc1OS(=O)(=O)c1cccc(NC(=O)CCl)c1	18.8%
O=C(CCl)Nc1ccc(S(=O)(=O)Oc2ccccc2I)cc1	12.1%
CC(C)c1ccccc1OS(=O)(=O)c1cccc(NC(=O)C(C)(C)C)c1	18.2%
CC(C)C(=O)Nc1cccc(S(=O)(=O)Oc2ccccc2C(C)C)c1	32.5%
CCCCCC(=O)Nc1ccc(S(=O)(=O)Oc2ccccc2I)cc1	44.3%
CC(C)C(=O)Nc1ccc(S(=O)(=O)Oc2ccccc2I)cc1	14.2%

System: not listed separately
Assay: Alkylating activity at DNA (unknown origin) after 90 mins by colorimetric NBP assay
Format: functional
Conditions: not given
Outline: (§3)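 NBP alkylation kinetics (Bardos colorimetric method): 400 nmol drug in 1 mL ethanol mixed with 1 mL NBP (10% v/v in 95% ethanol), 1 mL 50 mM acetate buffer pH 4.3 and 1 mL ethanol, kept on ice, then heated at 80 C in shaking water bath; stopped on ice 5 min after 0, 30, 60, 90 min. Rate constant from linear regression of absorbance curve; chlorambucil as positive control.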

Compound	K
O=C(O)CCCc1ccc(N(CCCl)CCCl)cc1	5.3 ×10⁻³ /s
CC(C)c1ccccc1OS(=O)(=O)c1ccc(NC(=O)NCCCl)cc1	0.0034 ×10⁻³ /s
CCNC(=O)Nc1ccc(S(=O)(=O)Oc2ccccc2CC)cc1	0.032 ×10⁻³ /s
CC(=O)Nc1ccc(S(=O)(=O)Oc2ccccc2C(C)C)cc1	0.36 ×10⁻³ /s

System: not listed separately
Assay: Alkylating activity at DNA (unknown origin) after 90 mins by colorimetric NBP assay relative to chlorambucil
Format: functional
Conditions: not given
Outline: as §3

Compound	fold change (FC)
CC(C)c1ccccc1OS(=O)(=O)c1ccc(NC(=O)NCCCl)cc1	1600
CCNC(=O)Nc1ccc(S(=O)(=O)Oc2ccccc2CC)cc1	170
CC(=O)Nc1ccc(S(=O)(=O)Oc2ccccc2C(C)C)cc1	14

System: M21
Assay: Cell cycle arrest in human M21 cells assessed as accumulation at S phase at 2 times IC50 after 24 hrs by DAPI staining based flow cytometry relative to control
Conditions: not given

Compound	Activity
CC(C)c1ccccc1OS(=O)(=O)c1ccc(NC(=O)NC2CCCC2)cc1	12.5%

System: M21
Assay: Cell cycle arrest in human M21 cells assessed as accumulation at G2/M phase at 2 times IC50 after 24 hrs by DAPI staining based flow cytometry relative to control
Conditions: not given

Compound	Activity
CC(C)c1ccccc1OS(=O)(=O)c1ccc(NC(=O)NC2CCCC2)cc1	27.2%

System: M21
Assay: Cell cycle arrest in human M21 cells assessed as accumulation at G0/G1 phase at 2 times IC50 after 24 hrs by DAPI staining based flow cytometry relative to control
Conditions: not given

Compound	Activity
CC(C)c1ccccc1OS(=O)(=O)c1ccc(NC(=O)NC2CCCC2)cc1	60.2%

System: M21
Assay: Cell cycle arrest in human M21 cells assessed as accumulation at sub-G1 phase at 2 times IC50 after 24 hrs by DAPI staining based flow cytometry relative to control
Conditions: not given

Compound	Activity
CC(C)c1ccccc1OS(=O)(=O)c1ccc(NC(=O)NC2CCCC2)cc1	0.1%
